Source: ChEMBL document CHEMBL1121611, “Synthesis and antileukemic activity of 1-methyl-2,5-diphenyl-3,4-bis(hydroxymethyl)-, 1,2,3-triphenyl-4,5-bis(hydroxymethyl)-, and 1-methyl-2,3-diphenyl-4,5-bis(hydroxymethyl)pyrrole bis(N-methylcarbamate)” (1980)

Key:
Format in all cases: functional, Mus musculus
P388 [1] = assay: tested for toxity against P388 Lymphocytic Leukemia and measured for number of mice survived after five days of 12.5 mg/kg drug administration out of 6 mice tested
Outline: (§1)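 Male CD1F1 mice given ip ascitic fluid with ca. 6 × 10^6 P388 cells, then ip dosing in a distilled water-Tween 80 suspension, nine daily doses beginning 24 h post-inoculation. Surviving mice counted on day 5, i.e., 4 days after the first compound injection.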

P388 [2] = assay: Compound was tested against P388 Lymphocytic Leukemia for %survival of mice measured as treated versus control at dose of 12.5 mg/kg
Outline: (§2)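 Male CD1F1 mice inoculated ip with ascitic fluid holding ca. 6 × 10^6 P388 cells. Drug given ip as a distilled water-Tween 80 suspension, nine daily doses starting 24 h after tumor inoculation. Median survival time of treated mice compared with untreated controls and expressed as % T/C; % T/C ≥ 120 counted as significant.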

P388 [3] = assay: Animal weight loss was tested for P388 Lymphocytic Leukemia and measured for change in weight, in treated and control mice at dose of 200 mg/kg
Outline: (§3)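 P388 leukemia was induced by ip inoculation of ascitic fluid containing ca. 6 × 10^6 cells into male CD1F1 mice. Drug was given ip as a distilled water–Tween 80 suspension, nine daily doses starting 24 h after tumor inoculation. Body weight change was recorded on day 5, i.e. 4 days after the first injection, in treated and untreated control groups.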

P388 [4] = assay: Compound was tested against P388 Lymphocytic Leukemia for %survival of mice measured as treated versus control at dose of 100 mg/kg; outline: as §2
P388 [5] = assay: Animal weight loss was tested for P388 Lymphocytic Leukemia and measured for change in weight, in treated and control mice at dose of 100 mg/kg; set-up: unit not given here; outline: as §3
P388 [6] = assay: Animal weight loss was tested for P388 Lymphocytic Leukemia and measured for change in weight, in treated and control mice at dose of 50 mg/kg; set-up: unit not given here; outline: as §3
P388 [7] = assay: Animal weight loss was tested for P388 Lymphocytic Leukemia and measured for change in weight, in treated and control mice at dose of 25 mg/kg; set-up: unit not given here; outline: as §3
P388 [8] = assay: Toxicity against P388 Lymphocytic Leukemia and measured for number of mice survived after five days of 50 mg/kg drug administration out of 6 mice tested; outline: as §1
P388 [9] = assay: Animal weight loss was tested for P388 Lymphocytic Leukemia and measured for change in weight, in treated and control mice at dose of 12.5 mg/kg; set-up: unit not given here; outline: as §3
P388 [10] = assay: Compound was tested against P388 Lymphocytic Leukemia for %survival of mice measured as treated versus control at dose of 200 mg/kg; outline: as §2
P388 [11] = assay: Toxicity against P388 Lymphocytic Leukemia and measured for number of mice survived after five days of 100 mg/kg drug administration out of 6 mice tested; outline: as §1
P388 [12] = assay: Toxicity against P388 Lymphocytic Leukemia and measured for number of mice survived after five days of 200 mg/kg drug administration out of 6 mice tested; outline: as §1
P388 [13] = assay: Toxicity was tested for P388 Lymphocytic Leukemia and measured for number of mice survived after five days of 25 mg/kg drug administration out of 6 mice tested; outline: as §1
P388 [14] = assay: Compound was tested against P388 Lymphocytic Leukemia for %survival of mice measured as treated versus control at dose of 50 mg/kg; outline: as §2
P388 [15] = assay: Compound was tested against P388 Lymphocytic Leukemia for %survival of mice measured as treated versus control at dose of 25 mg/kg; outline: as §2
P388 [16] = assay: Toxicity against P388 Lymphocytic Leukemia and measured for number of mice survived after five days of 12.5 mg/kg drug administration out of 6 mice tested; outline: as §1
P388 [17] = assay: Toxicity against P388 Lymphocytic Leukemia and measured for number of mice survived after five days of 25 mg/kg drug administration out of 6 mice tested; outline: as §1
P388 [18] = assay: Toxicity against P388 Lymphocytic Leukemia and measured for number of mice survived after five days of 2.5 mg/kg drug administration out of 6 mice tested
P388 [19] = assay: Compound was tested against P388 Lymphocytic Leukemia for %survival of mice measured as treated versus control at dose of 5 mg/kg
P388 [20] = assay: Toxicity was tested for P388 Lymphocytic Leukemia and measured for number of mice survived after five days of 20 mg/kg drug administration out of 6 mice tested
P388 [21] = assay: Animal weight loss was tested for P388 Lymphocytic Leukemia and measured for change in weight, in treated and control mice at dose of 5 mg/kg
P388 [22] = assay: Compound was tested against P388 Lymphocytic Leukemia for %survival of mice measured as treated versus control at dose of 20 mg/kg
P388 [23] = assay: Toxicity was tested for P388 Lymphocytic Leukemia and measured for number of mice survived after five days of 40 mg/kg drug administration out of 6 mice tested
P388 [24] = assay: Toxicity against P388 Lymphocytic Leukemia and measured for number of mice survived after five days of 5 mg/kg drug administration out of 6 mice tested
P388 [25] = assay: Compound was tested against P388 Lymphocytic Leukemia for %survival of mice measured as treated versus control at dose of 2.5 mg/kg
P388 [26] = assay: Toxicity against P388 Lymphocytic Leukemia and measured for change in weight, in treated and controlled mice at dose of 40 mg/kg
P388 [27] = assay: Toxicity was tested for P388 Lymphocytic Leukemia and measured for number of mice survived after five days of 10 mg/kg drug administration out of 6 mice tested
P388 [28] = assay: Animal weight loss was tested for P388 Lymphocytic Leukemia and measured for change in weight, in treated and control mice at dose of 10 mg/kg
P388 [29] = assay: Animal weight loss was tested for P388 Lymphocytic Leukemia and measured for change in weight, in treated and control mice at dose of 2.5 mg/kg
P388 [30] = assay: Compound was tested against P388 Lymphocytic Leukemia for %survival of mice measured as treated versus control at dose of 10 mg/kg
P388 [31] = assay: Compound was tested against P388 Lymphocytic Leukemia for %survival of mice measured as treated versus control at dose of 40 mg/kg
P388 [32] = assay: Animal weight loss was tested for P388 Lymphocytic Leukemia and measured for change in weight, in treated and controlled mice at dose of 20 mg/kg
P388 [33] = assay: Toxicity against P388 Lymphocytic Leukemia and measured for number of mice survived after five days of 6.25 mg/kg drug administration out of 6 mice tested; outline: as §1
P388 [34] = assay: Compound was tested against P388 Lymphocytic Leukemia for %survival of mice measured as treated versus control at dose of 6.25 mg/kg; outline: as §2
P388 [35] = assay: Animal weight loss was tested for P388 Lymphocytic Leukemia and measured for change in weight, in treated and control mice at dose of 6.25 mg/kg; outline: as §3
P388 [36] = assay: Animal weight loss was tested for P388 Lymphocytic Leukemia and measured for change in weight, in treated and control mice at dose of 1.56 mg/kg; outline: as §3
P388 [37] = assay: Toxicity against P388 Lymphocytic Leukemia and measured for number of mice survived after five days of 3.13 mg/kg drug administration out of 6 mice tested; outline: as §1
P388 [38] = assay: Toxicity against P388 Lymphocytic Leukemia and measured for number of mice survived after five days of 1.56 mg/kg drug administration out of 6 mice tested; outline: as §1
P388 [39] = assay: Animal weight loss was tested for P388 Lymphocytic Leukemia and measured for change in weight, in treated and control mice at dose of 3.13 mg/kg; outline: as §3
P388 [40] = assay: Compound was tested against P388 Lymphocytic Leukemia for %survival of mice measured as treated versus control at dose of 3.13 mg/kg; outline: as §2
P388 [41] = assay: Compound was tested against P388 Lymphocytic Leukemia for %survival of mice measured as treated versus control at dose of 1.56 mg/kg; outline: as §2
P388 [42] = assay: Toxicity against P388 Lymphocytic Leukemia and measured for number of female mice survived after five days of 6.25 mg/kg drug administration out of 6 mice tested
P388 [43] = assay: Toxicity against P388 Lymphocytic Leukemia and measured for number of female mice survived after five days of 12.5 mg/kg drug administration out of 6 mice tested
P388 [44] = assay: Toxicity against P388 Lymphocytic Leukemia and measured for number of female mice survived after five days of 25 mg/kg drug administration out of 6 mice tested

| Compound | T/C (P388 [2]) | Weight loss (P388 [3]) | T/C (P388 [4]) | Weight loss (P388 [5]) | Weight loss (P388 [6]) | Weight loss (P388 [7]) | No. of mice survived (P388 [8]) | Weight loss (P388 [9]) | T/C (P388 [10]) | No. of mice survived (P388 [11]) | No. of mice survived (P388 [12]) | T/C (P388 [14]) | T/C (P388 [15]) | No. of mice survived (P388 [16]) | No. of mice survived (P388 [17]) | No. of mice survived (P388 [33]) | T/C (P388 [34]) | Weight loss (P388 [35]) | other results |
| --- | --- | --- | --- | --- | --- | --- | --- | --- | --- | --- | --- | --- | --- | --- | --- | --- | --- | --- | --- |
| CNC(=O)OCc1c(-c2ccccc2)c(-c2ccccc2)n(-c2ccc(OC)cc2)c1COC(=O)NC | 106% | -1.3 | 124% | -1 | -0.8 | 0.5 | 6 | 0.3 | 135% | 6 | 6 | 119% | 119% | – | – | – | – | – | No. of mice survived (P388 [1]): 6; No. of mice survived (P388 [13]): 6 |
| CNC(=O)OCc1c(-c2ccccc2)c(-c2ccccc2)n(-c2ccccc2)c1COC(=O)NC | 110% | -2.4 | 144% | -0.6 | -1.1 | 0.1 | 6 | -0.2 | 171% | 6 | 6 | 126% | 117% | 6 | 6 | – | – | – | – |
| CNC(=O)OCc1c(COC(=O)NC)c(-c2ccccc2)n(C)c1-c1ccccc1 | – | – | – | – | – | – | – | – | – | – | – | – | – | – | – | – | – | – | No. of mice survived (P388 [18]): 6; T/C (P388 [19]): 135%; No. of mice survived (P388 [20]): 6; Weight loss (P388 [21]): -1; T/C (P388 [22]): 205%; No. of mice survived (P388 [23]): 6; No. of mice survived (P388 [24]): 6; T/C (P388 [25]): 135%; Weight loss (P388 [26]): -4.4; No. of mice survived (P388 [27]): 6; Weight loss (P388 [28]): -2.1; Weight loss (P388 [29]): -1.1; T/C (P388 [30]): 164%; T/C (P388 [31]): 124%; Weight loss (P388 [32]): -2.8 |
| CNC(=O)OCc1c(COC(=O)NC)c(-c2ccccc2)n(C)c1C | 130% | – | <70% | -6 | -4.6 | -3.9 | 6 | -3.3 | – | 5 | – | 90% | 145% | 6 | 6 | 6 | 135% | -2.5 | – |
| CNC(=O)OCc1c(-c2ccccc2)c(-c2ccccc2)n(C)c1COC(=O)NC | 164% | – | – | -6.1 | -2.5 | -3.2 | 6 | -1.4 | – | 5 | – | 160% | 160% | 6 | 6 | 6 | 138% | -1.1 | Weight loss (P388 [36]): -2.3; No. of mice survived (P388 [37]): 6; No. of mice survived (P388 [38]): 6; Weight loss (P388 [39]): -0.8; T/C (P388 [40]): 128%; T/C (P388 [41]): 102% |
| CNC(=O)OCc1c(COC(=O)NC)c(C)n(-c2ccccc2)c1C | 145% | – | – | – | – | – | – | – | – | – | – | – | 148% | – | – | – | 134% | – | No. of mice survived (P388 [42]): 5; No. of mice survived (P388 [43]): 5; No. of mice survived (P388 [44]): 6 |
